The source of these data is ChEMBL document CHEMBL4346672, “Antimicrobial and KPC/AmpC inhibitory activity of functionalized benzosiloxaboroles” (Eur J Med Chem, 2019).

In brackets after ≈: the same amount, converted by molar mass. Activity calls are given as the source filed them.

Series [1] has as its system Serratia marcescens. Nature of the series: Antibacterial activity against Serratia marcescens ATCC 13880 measured after 18 hrs by CLSI broth dilution method. Format: functional. Particulars: ATCC 13880, 18 h. The essentials:
(§1)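 Broth MIC in Mueller-Hinton II broth following CLSI, compounds dissolved in DMSO. Strains subcultured twice on tryptic soy agar before testing. Growth read after 35 °C, 18 h.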

Series [2] is described as follows: Dissociation constant, pKa1 of compound in 0.1 M NaOH by potentiometric analysis. Format: physicochemical.
The test system of another series is Candida parapsilosis. Nature of the series: Antifungal activity against Candida parapsilosis ATCC 22019 assessed as decrease in fungal cell growth at 0.78 to 12.5 mg/L incubated for 24 hrs by CLSI broth dilution method. Format: functional. Particulars: Lodderomyces parapsilosis, ATCC 22019, 24 h. A digest of the protocol: (§2)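 Yeast broth dilution in RPMI 1640 with 2% glucose, compounds in DMSO. Yeasts pre-grown on Sabouraud dextrose agar. Growth read after 35 °C, 24 h.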
In general terms: Dilution methods test growth across graded concentrations, often in twofold steps.

In a further series the test system is Candida tropicalis. Nature of the series: Antifungal activity against Candida tropicalis IBA 171 assessed as decrease in fungal cell growth at 0.78 to 12.5 mg/L incubated for 24 hrs by CLSI broth dilution method. Particulars: IBA 171, 24 h. Format: functional. The essentials: as §2
In series [3] the test system is Meyerozyma guilliermondii. Put plainly: Antifungal activity against Candida guilliermondii IBA 155 assessed as decrease in fungal cell growth at 0.78 to 12.5 mg/L incubated for 24 hrs by CLSI broth dilution method. Format: functional. Particulars: IBA 155, 24 h. A digest of the protocol: as §2
The subject of a further series is Saccharomyces cerevisiae. Nature of the series: Antifungal activity against Saccharomyces cerevisiae ATCC 9763 assessed as decrease in fungal cell growth at 0.78 to 12.5 mg/L incubated for 24 hrs by CLSI broth dilution method. Format: functional. Particulars: ATCC 9763, 24 h. The essentials:
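Yeast strain subcultured on Sabouraud dextrose agar for 24–48 h at 30 °C before testing. Compounds dissolved in DMSO.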

The next series has as its system Pichia kudriavzevii. Nature of the series: Antifungal activity against Candida krusei ATCC 6258 assessed as diameter of zone inhibition incubated for 24 hrs by CLSI disc diffusion method. Format: functional. A digest of the protocol: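 Yeast disc diffusion on Mueller-Hinton agar supplemented with 2% glucose and 0.5 mg/L methylene blue. Compounds in DMSO. Yeasts subcultured on Sabouraud dextrose agar before testing. Zones read after 35 °C, 24 h.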
In general terms: Agar diffusion results depend on both activity and mobility in agar.

Series [4] relates to Staphylococcus epidermidis. Nature of the series: Antibacterial activity against Staphylococcus epidermidis ATCC 12228 measured after 18 hrs by CLSI broth dilution method. Format: functional. Particulars: ATCC 12228, 18 h. A digest of the protocol: as §1
For another series, the system named is Enterococcus faecalis. Put plainly: Antibacterial activity against Enterococcus faecalis ATCC 29212 measured after 18 hrs by CLSI broth dilution method. Format: functional. Particulars: ATCC 29212, 18 h. The essentials: as §1
A further series deals with Staphylococcus aureus. Nature of the series: Bactericidal activity against Staphylococcus aureus ATCC 6538P measured after 18 hrs by CLSI broth dilution method. Format: functional. The essentials:
(§3)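 Strains stored at -80 °C and subcultured twice on tryptic soy agar before testing. Compounds dissolved in DMSO. […] MBC then determined per CLSI recommendations.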

Another series concerns Bacillus subtilis. Nature of the series: Antibacterial activity against Bacillus subtilis ATCC 6633 assessed as diameter of zone inhibition measured after 18 hrs by CLSI disc diffusion method. Format: functional. A digest of the protocol:
(§4)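 Disc diffusion on Mueller-Hinton II agar. Compounds dissolved in DMSO. Strains stored at -80 °C and subcultured twice on tryptic soy agar before testing. Inhibition zones read after 35 °C, 18 h.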

Series [5] deals with Proteus mirabilis. Put plainly: Antibacterial activity against Proteus mirabilis ATCC 12453 measured after 18 hrs by CLSI broth dilution method. Particulars: ATCC 12453, 18 h. Format: functional. The essentials:
as §1

For series [6], the system named is Enterobacter cloacae. Nature of the series: Antibacterial activity against Enterobacter cloacae DSM 6234 measured after 18 hrs by CLSI broth dilution method. Format: functional. Particulars: DSM 6234, 18 h. A digest of the protocol:
as §1

Series [7] relates to Proteus mirabilis. Nature of the series: Antibacterial activity against Proteus mirabilis ATCC 12453 assessed as diameter of zone inhibition measured after 18 hrs by CLSI disc diffusion method. Format: functional. A digest of the protocol: as §4
In series [8] the test system is Stenotrophomonas maltophilia. Put plainly: Antibacterial activity against Stenotrophomonas maltophilia ATCC 13637 assessed as diameter of zone inhibition measured after 18 hrs by CLSI disc diffusion method. Format: functional. The essentials:
as §4

For series [9], the system named is Enterobacter cloacae. Put plainly: Antibacterial activity against Enterobacter cloacae DSM 6234 assessed as fold reduction of MIC in presence of efflux pump inhibitor PAbetaN incubated for 18 hrs by broth microdilution method. Format: functional. A digest of the protocol:
(§5)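 MICs determined with and without PAβN at 50 mg/L in Mueller-Hinton broth containing 1 mM MgSO₄. 2-fold serial dilutions per CLSI. Fold change taken from the paired MICs after 35 °C, 18 h.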

Series [10] has as its system Stenotrophomonas maltophilia. Put plainly: Antibacterial activity against Stenotrophomonas maltophilia ATCC 13637 assessed as fold reduction of MIC in presence of efflux pump inhibitor PAbetaN incubated for 18 hrs by broth microdilution method. Format: functional. A digest of the protocol:
as §5

Series [11] deals with Serratia marcescens. Particulars: ATCC 13880.
For series [12], the system named is Staphylococcus epidermidis. Put plainly: Bactericidal activity against Staphylococcus epidermidis ATCC 12228 measured after 18 hrs by CLSI broth dilution method. Format: functional. Particulars: ATCC 12228, 18 h. The essentials: as §3

On to `C[Si]1(C)OB(O)c2ccc(F)cc21`, for which the MIC (usually the lowest concentration that inhibits growth of the organism) with Serratia marcescens [1] was above 400 µg/mL; in the series with Candida parapsilosis, 25 µg/mL (≈ 128 µM); in the series on Candida tropicalis, 12.5 µg/mL (≈ 63.8 µM); in series [3] it was 25 µg/mL (≈ 128 µM); in the series on Saccharomyces cerevisiae, 1.56 µg/mL (≈ 7.97 µM); in [4], 50 µg/mL (≈ 255 µM). Also, the MIC in the series with Enterococcus faecalis was 200 µg/mL (≈ 1020 µM); in the series on Proteus mirabilis [5] it was above 400 µg/mL; against Enterobacter cloacae [6], above 400 µg/mL. Further, the pKa (in general, the pH at which an ionisable group is half protonated) in series [2] turned out to be 7.3. Besides, the results for the “diameter of the inhibition zone (DIZ)” value (in the series on Pichia kudriavzevii; with Bacillus subtilis; in [8]) were 11 mm, 14 mm and 12 mm, respectively. In addition, in the series with Staphylococcus aureus, the MBC – broadly, the smallest concentration meeting the test's criterion for killing – was 400 µg/mL (≈ 2040 µM). The “diameter of the inhibition zone (DIZ)” value in the series on Proteus mirabilis [7] was “inactive”. The “fold change (FC)” value came out at 32 in the series with Enterobacter cloacae [9] and 8 in [10]. For the same molecule, the DIZ entry in the series with Serratia marcescens [11] is “inactive”.

`C[Si]1(C)OB(O)c2cc(B(O)O)cc(F)c21`: the MIC in the series with Serratia marcescens [1] was above 400 µg/mL; in the series with Candida parapsilosis, 100 µg/mL (≈ 417 µM); in the series on Candida tropicalis it was 400 µg/mL (≈ 1670 µM); in series [3], 400 µg/mL (≈ 1670 µM); in the series on Saccharomyces cerevisiae it was 400 µg/mL (≈ 1670 µM); in [4], 50 µg/mL (≈ 208 µM). Also, the MIC in the series with Enterococcus faecalis is 400 µg/mL (≈ 1670 µM); in the series on Proteus mirabilis [5], above 400 µg/mL; with Enterobacter cloacae [6], above 400 µg/mL. In series [2], this molecule had a pKa of 6.6. The “diameter of the inhibition zone (DIZ)” value (with Pichia kudriavzevii; in the series with Proteus mirabilis [7]; in series [8]) was “inactive” each time. Moreover, the MBC (against Staphylococcus aureus; in series [12]) was 400 µg/mL (≈ 1670 µM) throughout. In addition, the “diameter of the inhibition zone (DIZ)” value in the series on Bacillus subtilis came out at 22 mm. Besides, the “fold change (FC)” value in the series on Enterobacter cloacae [9] worked out at 32; in series [10], 16. Besides, the DIZ result in the series on Serratia marcescens [11] is “inactive”.

In the case of `C[Si]1(C)OB(O)c2cc(C=O)cc(F)c21`, the MIC in the series with Serratia marcescens [1] is above 400 µg/mL; with Candida parapsilosis, 400 µg/mL (≈ 1790 µM); in the series on Candida tropicalis, 200 µg/mL (≈ 893 µM); in [3] it was above 400 µg/mL; in the series with Saccharomyces cerevisiae it was 200 µg/mL (≈ 893 µM); in series [4] it was 50 µg/mL (≈ 223 µM). Also, the MIC in the series on Enterococcus faecalis was 400 µg/mL (≈ 1790 µM); with Proteus mirabilis [5], above 400 µg/mL; against Enterobacter cloacae [6] it was above 400 µg/mL. The molecule further gave a pKa in series [2] of 5.6. Further, the “diameter of the inhibition zone (DIZ)” value (with Pichia kudriavzevii; with Proteus mirabilis [7]; in series [8]) was “inactive” in each case. Moreover, the MBC against Staphylococcus aureus was 100 µg/mL (≈ 446 µM); in series [12] it was 200 µg/mL (≈ 893 µM). Further, the “diameter of the inhibition zone (DIZ)” value in the series with Bacillus subtilis is 22 mm. In addition, the “fold change (FC)” value with Enterobacter cloacae [9] came to 16; in series [10], 8. Moreover, the DIZ entry in the series on Serratia marcescens [11] was “inactive”.

Turning to `C[Si]1(C)OB(O)c2cccc(B(O)O)c21`, the MIC is above 400 µg/mL against Serratia marcescens [1]; 400 µg/mL (≈ 1800 µM) in the series with Candida parapsilosis; 400 µg/mL (≈ 1800 µM) with Candida tropicalis; above 400 µg/mL in series [3]; 50 µg/mL (≈ 225 µM) in the series with Saccharomyces cerevisiae; 200 µg/mL (≈ 901 µM) in series [4]. Further, the MIC in the series on Enterococcus faecalis, with Proteus mirabilis [5] and against Enterobacter cloacae [6] was above 400 µg/mL throughout. This molecule yielded a pKa in series [2] of 7.4. Further, the “diameter of the inhibition zone (DIZ)” value in the series on Pichia kudriavzevii and in the series with Proteus mirabilis [7] was “inactive” each time. The “diameter of the inhibition zone (DIZ)” value with Bacillus subtilis came out at 15 mm; in series [8], 12 mm. Also, the figures for the “fold change (FC)” value (in the series on Enterobacter cloacae [9]; in series [10]) were 8 and 16, respectively. In addition, the DIZ entry with Serratia marcescens [11] is “inactive”.
